Measurements of several laboratories.
Protocols differ between the studies behind these lines.
Target: Dual specificity mitogen-activated protein kinase kinase 1 (MAP2K1, Homo sapiens, UniProt Q02750)

COc1cc2ncnc(Nc3ccc(F)c(Cl)c3)c2cc1OCCCN1CCOCC1 — remaining binding (cell-free assay, competition with immobilised ligand; 0.1 µM): 100%
Cc1nc(Cc2cccc(C(F)(F)F)c2)sc1-c1ccc(C(N)=O)nc1 — remaining binding (cell-free assay, competition with immobilised ligand; 1 µM): 100%
CN1CC[C@H](c2c(O)cc(O)c3c(=O)cc(-c4ccccc4Cl)oc23)[C@H](O)C1 — remaining binding (cell-free assay, competition with immobilised ligand; 10 µM): 92%
N#CC1(c2ccccn2)CCN(Cc2cc(C(=O)N3CCCC3)c(=O)n3ccccc23)CC1 — remaining binding (cell-free assay, competition with immobilised ligand; 1 µM): 100%
F[C@@H]1CCN(c2nccc(-c3cnn4ncccc34)n2)C1 — remaining binding (binding; 1 µM): 89%
COc1cnc(Nc2cccc(S(N)(=O)=O)c2)nc1N1CCN(c2ccccc2)C(=O)C1 — remaining binding (binding, competition with immobilised ligand; 1 µM): 91%
COC(=O)Nc1nc2cc(C(=O)c3ccccc3)ccc2[nH]1 — remaining binding (cell-free assay, competition with immobilised ligand; 0.1 µM): 100%
C[C@H](c1cccc(C#N)c1)n1cc(Cl)cc(C(N)=O)c1=N — remaining binding (cell-free assay, competition with immobilised ligand; 1 µM): 75%
CS(=O)(=O)CCNCc1ccc(-c2ccc3ncnc(Nc4ccc(OCc5cccc(F)c5)c(Cl)c4)c3c2)o1 — remaining binding (cell-free assay, competition with immobilised ligand; 0.1 µM): 95%
C[C@@H]1CN(c2ccc3ncc(-c4ccc5[nH]nc(C6CC6)c5c4)n3n2)C[C@H](C)O1 — remaining binding (binding, competition with immobilised ligand; 0.5 µM): 100%
CNC(=O)c1cc(Oc2ccc(NC(=O)Nc3ccc(Cl)c(C(F)(F)F)c3)cc2)ccn1 — remaining binding (cell-free assay, competition with immobilised ligand; 10 µM): 99%
Nc1ncc2c(n1)-c1c([nH]c3ccc(C#CC4CC4)cc13)CCCC2 — remaining binding (binding, competition with immobilised ligand; 1 µM): 100%
C=CC(=O)N1CCC(C(=O)NCC(=O)N2CCN(c3nc(-c4cnc(N)nc4C(F)F)nc(N4CCOCC4)n3)CC2)CC1 — remaining binding (binding, competition with immobilised ligand; 1 µM): 69%
Cc1ccc(NC(=O)c2ccc(CN3CCN(C)CC3)cc2)cc1Nc1nccc(-c2cccnc2)n1 — remaining binding (cell-free assay, competition with immobilised ligand; 0.1 µM): 95%
CC(=O)Nc1c(C(C)=O)c(=O)n(C)c2nc(-c3ccc(Cl)cc3Cl)c(-c3ccc(Cl)cc3)cc12 — remaining binding (cell-free assay, competition with immobilised ligand; 1 µM): 100%
C[C@@H]1CCN(c2nccc(-c3cnn4ncccc34)n2)C1 — remaining binding (binding, competition with immobilised ligand; 1 µM): 75%
O=C(c1ccc(Nc2ncc(Cl)c(-c3ccc(Cl)s3)n2)cc1)N1CCC(N2CCCC2)CC1 — remaining binding (binding, competition with immobilised ligand; 1 µM): 18%
O=C(NCc1ncc(C(F)(F)F)cc1Cl)c1ccc2c(c1)C1(CCS(=O)(=O)CC1)[C@@H](C1CC1)N2S(=O)(=O)c1ccc(F)cc1 — remaining binding (cell-free assay, competition with immobilised ligand; 1 µM): 91%
FC(F)(F)Oc1cccc(-c2cnc3ccc(-c4ccncc4)nn23)c1 — remaining binding (cell-free assay, competition with immobilised ligand; 5 µM): 70%
CN(CCCC(F)(F)F)c1nccc(-c2cnn3ncccc23)n1 — remaining binding (binding, competition with immobilised ligand; 1 µM): 99%
O=C(c1ccc(Nc2nccc(-c3cc4ccccc4s3)n2)cc1)N1CCC(N2CCCC2)CC1 — remaining binding (binding, competition with immobilised ligand; 1 µM): 54%
C[C@H](c1ccc(F)cc1)N(Cc1cccc(C(=O)O)c1)C(=O)c1cnc2ccccc2c1 — remaining binding (cell-free assay, competition with immobilised ligand; 1 µM): 100%
c1cncc(-c2cccc(Nc3nccc(NC4CCCCC4)n3)c2)c1 — remaining binding (binding, competition with immobilised ligand; 10 µM): 79%
CC1=C(C#N)C(c2ccc3c(c2)c(NC(=O)c2ccccc2C)nn3C)C(C#N)=C(C)N1 — remaining binding (cell-free assay, competition with immobilised ligand; 1 µM): 87%
CCN1CCN(Cc2ccc(C(=O)Nc3ccc(C)c(Oc4ccc5c(c4)CC(=O)N5)c3)cc2C(F)(F)F)CC1 — remaining binding (binding, competition with immobilised ligand; 1 µM): 100%
O=C(NCC1CCOCC1)c1n[nH]cc1NC(=O)c1c(F)cccc1F — remaining binding (binding, competition with immobilised ligand; 1 µM): 100%
CN(C)c1nccc(-c2cnc3ncccn23)n1 — remaining binding (binding, competition with immobilised ligand; 1 µM): 81%
CN(C)c1ncnc(-c2ccc3nc(Nc4cc(CN5CCN(C(=O)CC(F)(F)F)CC5)ccn4)[nH]c3c2)c1Cl — remaining binding (cell-free assay, competition with immobilised ligand; 1 µM): 78%
CCN(CC)CCNC(=O)c1c(C)[nH]c(/C=C2\C(=O)Nc3ccc(F)cc32)c1C — remaining binding (cell-free assay, competition with immobilised ligand; 0.1 µM): 51%
O=C(NCCCN1CCOCC1)c1ccc(Nc2ncc(Cl)c(-c3ccc(Cl)s3)n2)cc1 — remaining binding (binding, competition with immobilised ligand; 1 µM): 63%
Cc1c(-c2ccccc2)oc2c(C(=O)OCCN3CCCCC3)cccc2c1=O — remaining binding (cell-free assay, competition with immobilised ligand; 10 µM): 95%
CN(C)c1ncc(F)c(-c2cnn3ncccc23)n1 — remaining binding (binding, competition with immobilised ligand; 1 µM): 78%
